# Screening data deposited in PubChem by several laboratories.
# Diaph act CS: compounds boosting diaphorase resazurin reduction – biochemical, uHTS, resorufin fluorescence, counter-screen for diaphorase-coupled primary assays, primary screen. Diaphorase/resazurin coupled assay, 16 min; stronger effect = higher value; 1 = vehicle wells, 0 = NADH-free wells. activation factor at 20 µM. 190,000 compounds, 0.005% hits. AID 1229, 2008;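 active means diaphorase activity raised at least twofold by the compound at 20 µM; inactive means activation factor below 2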
#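 Material: Clostridium kluyveri diaphorase, purified enzyme; Quantity: enzyme 0.07 U/mL final; Medium: HEPES pH 7.4 buffer with MgCl2 and Tween 20; Dosing: single compound dose of 20 µM, 1% DMSO final; Schedule: 16 min reaction at room temperature; Measured by: red resorufin fluorescence at 544/590 nm excitation/emission.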
# Diaph inh CS: diaphorase inhibitors and chemical oxidizers, primary screen, counter-screen for diaphorase-coupled primary assays, biochemical, uHTS, resorufin fluorescence. diaphorase resazurin-to-resorufin fluorescence, NADH, 16 min; bacterial (C. kluyveri) enzyme, not human. inhibition, % at 20 µM. 190,000 compounds, 0.69% hits;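 active means primary screen inhibition at 20 µM above a set limit, cut at about 50% in these data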;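 further: plate controls were DMSO with full reaction for no effect and wells lacking NADH for full effect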
#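 Test system: diaphorase enzyme from Clostridium kluyveri; amount: diaphorase at 0.14 U/mL in enzyme working solution; detection: fluorescence of resorufin formed from resazurin, Ex 544/Em 590 nm; times: reaction incubation of 16 min at room temperature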
# G6PDH counter: L. mesenteroides G6PDH inhibitors, counter-screen for G6PDH-coupled screening assays, biochemical, Leuconostoc mesenteroides enzyme; glucose-6-phosphate dehydrogenase [Leuconostoc mesenteroides]; Purified L. mesenteroides G6PDH, diaphorase/resazurin coupled fluorescence, 45 min; inhibition, % at 5 µM; 200,000 compounds, 0.12% hits
# WT yeast gro inh: growth inhibition of WT strain, primary screen, mitochondrial fusion inhibitor project, WT and mutant strains, chemical genetic. mitochondrial fusion phenotypic screen. AID 1362, 2008. inhibition, % at 10 µM. 190,000 compounds, 2.1% hits; in the data active means inhibition above about 58%; tested in S. cerevisiae
# L major viab: Leishmania major promastigote growth inhibition, primary screen; inhibition, % at 10 µM; 200,000 compounds, 9% hits; Leishmania major promastigotes, resazurin fluorescence viability;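 further: promastigotes grown with compound for 44 hours at 28 °C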
# Starred values were filed as active, the others as inactive; . = not tested or not shown. Sampled rows, rich in hits. Any-hit rate of the full collection: about 11%. Unless noted, no stated cut-off is given here; in the data, active means inhibition above about 50%; inactive means the rest.
SMILES,Diaph act CS,Diaph inh CS,G6PDH counter,WT yeast gro inh,L major viab
O=C(Cc1cccs1)N(Cc1ccco1)C1(C(=O)NC2CCCC2)CCCCC1,0.9,6.7,6.5,4.9,11.4
CCCC(=O)Nc1ccc(N2CCN(S(C)(=O)=O)CC2)cc1,0.8,15.1,3.1,-6.4,7.5
Cn1c(=NC(=O)CCl)sc2ccccc21,0.9,13.9,-2.5,-20.3,83.7*
Cc1ccccc1-n1c(SCC(=O)NCc2cccs2)nc2ccccc2c1=O,0.9,14.8,7.9,-12.3,47.4
CCOC(=O)c1ccc(NC(=O)CSCc2ccco2)cc1,0.8,19.5,-24.0,-1.9,88.6*
Cc1ccccc1NC(=O)N1CCCC(c2nc(-c3ccc(C(C)C)cc3)no2)C1 (centres undefined),0.8,23.9,3.0,-1.4,84.9*
O=C(NCC1(c2ccccc2)CCCC1)c1ccccc1Br,0.8,16.6,-0.7,-7.6,55.0*
CC1C/C(=N/Nc2ccc([N+](=O)[O-])cc2[N+](=O)[O-])CC(C)(C)C1 (centres undefined),1,4.1,-0.4,-2.5,1.7
O=[N+]([O-])c1ccc(NC(=S)NCC(c2cccnc2)N2CCOCC2)cc1 (centres undefined),1.1,-7.0,-2.4,-2.4,18.5
Cc1cc2[nH]c3c(c[n+](C)c4ccccc34)c2cc1C,1.5,-45.0,10.0,39.7,100.4*
CCOC(=O)c1c(C)nc2sc(C(=O)Nc3ccc(C(C)=O)cc3)c(N)c2c1-c1ccc(OC)cc1,0.6,40.5,-51.7,6.3,95.3*
Cc1ccc(-c2noc(C3CCCN(C(=O)c4ccc(F)cc4F)C3)n2)cc1 (centres undefined),0.9,14.6,-18.6,7.4,8.3
O=C(CSc1ccccc1C(=O)O)NCC1CCCCC1,1.1,-6.3,10.5,-3.9,-2.4
CC(C)Oc1ccc(CCN=C(N)N=C(N)N)cc1Cl,1.2,-15.1,11.8,-4.2,81.4*
COCC(=O)Nc1nnc(-c2ccc(C(C)(C)C)cc2)s1,1,0.5,11.1,70.4*,5.5
CC(=O)N1CCN(c2ccc(NCc3ccc(C)s3)cc2)CC1,1,1.5,3.6,-2.2,-10.6
Cc1cccc(C)c1-n1c(C)nn(Cc2ccc([N+](=O)[O-])cc2)c1=O,1.1,-14.0,6.6,0.9,3.7
Clc1ccc(-c2nnc(NCc3ccccc3)c3ccccc23)cc1,0.9,5.9,-8.6,73.4*,44.4
CCC(=O)N1CCc2cc(S(=O)(=O)CCC(=O)Nc3ccc(C)c(F)c3)ccc21,1,3.8,3.6,-5.7,0.0
S=c1[nH]nc(-c2cccnc2)n1C1CCCCC1,0.8,17.2,-8.2,-0.3,53.0*
COc1ccc2c(=O)c3c(=O)n(Cc4ccco4)c(-c4ccco4)nc3oc2c1,0.5,51.7*,3.3,4.6,43.0
O=C(Cc1ccccc1)N/N=C/c1cccs1,0.9,14.3,3.6,3.8,8.5
Cc1ccc(C)c(N2CCN(S(=O)(=O)c3cccc4cccnc34)CC2)c1,0.9,14.8,4.1,55.8,65.6*
CCC(Oc1ccccc1)C(=O)N1CCN(C(=O)C(CC)Oc2ccccc2)CC1 (centres undefined),1,-0.2,1.5,-10.8,14.0
COc1ccccc1C1=Nn2c(COc3ccccc3)nnc2SC1,0.8,17.2,2.9,9.2,4.0
SMILES,Diaph act CS,Diaph inh CS,G6PDH counter,WT yeast gro inh,L major viab
CCn1c(=NC(=O)c2ccc(S(=O)(=O)N(C)C)cc2)sc2cccc(OC)c21,0.9,13.9,-9.4,14.9,70.5*
COc1ccc(-n2cccc2/C=C2/NC(=O)N(c3cccc(Cl)c3)C2=O)cc1,0.8,23.7,7.2,9.4,1.8
CC(C)CNC(=O)Cn1c(=O)c2c(ncn2CC(C)C)n(Cc2ccccc2)c1=O,0.9,5.7,0.4,-4.1,-10.1
C/C(=N\NC(=S)NCc1ccccc1)c1ccc2ccccc2c1OC(F)F,0.9,8.3,6.2,68.2*,-2.8
CCC(=O)Nc1cc(OC)c(NC(=O)c2ccccc2)cc1OC,0.8,23.8,-7.5,12.9,77.0*
Cc1ccc(NC(=O)CN2c3cccc4cccc(c34)S2(=O)=O)cc1S(=O)(=O)N1CCOCC1,0.7,26.8,13.4,-7.2,96.3*
CN(C)CCOCCOc1ccccc1-c1ccccc1,0.9,5.6,10.5,11.7,80.6*
CCOc1ccccc1CN1CCN(Cc2cc3ccccc3[nH]2)CC1CCO (centres undefined),0.9,10.7,6.2,6.1,23.5
C=CCNC(=S)NCC1COc2ccccc2O1 (centres undefined),0.9,14.8,-2.3,1.5,-3.6
CCCCNC(=O)Oc1cc(CCl)on1,0.3,70.3*,7.3,-0.7,1.8
O=C(OCCN(C1=NS(=O)(=O)c2ccccc21)c1ccccc1Cl)c1ccc(Cl)cc1,0.7,25.3,2.2,14.4,18.8
COc1ccc(CC(=O)Nc2nc(-c3ccncc3)cs2)cc1,1,-1.6,7.9,7.0,29.3
CCc1cccc(CC)c1NC(=O)COC(=O)C1(c2ccc(Cl)cc2)CCCC1,0.9,11.2,-5.4,-7.9,2.8
c1ccc(OCCCN2CCCC2)cc1,1.1,-5.5,4.2,-9.0,-0.3
CC1SC(C)C(=O)N(CC(=O)NC2CCCCC2)C1=O (centres undefined),1.1,-14.9,-3.5,-3.1,-3.5
COc1ccc(/C=C/CN2CCCC(C(=O)c3ccc(OC)c(F)c3)C2)cc1 (centres undefined),1,-2.6,4.7,23.6,81.8*
O=C(N/N=C/c1ccc(F)cc1)c1sccc1OCc1ccc(F)cc1,0.8,20.8,-5.7,5.1,88.4*
C=CCSc1nc2sc(-c3ccccc3)cc2c(=O)n1N,1,4.9,5.9,-15.7,-5.1
CC(C)C[C@@H]1NC(=O)[C@H](Cc2ccc(O)cc2)NC(=O)[C@H](CCC(N)=O)NC(=O)c2cc([N+](=O)[O-])cc(I)c2NCC[C@@H](C(N)=O)NC1=O,0.9,9.8,3.2,-3.6,-3.0
C/C(N)=C(/C#N)C(=O)CSc1nnnn1-c1ccc(C)cc1,0.9,8.8,8.2,4.8,6.2
